# Most compounds without a hit are left out; they make up all but 3.3% or so of the library.
# HEK293 NFkB inh – inhibitors of PMA/ionomycin-induced NF-kB reporter, primary screen, antigen receptor NF-kB inhibitor project, cell-based, HEK-293 luciferase reporter, luminescence. actives 0.21% (n = 62,000). inhibition, % at 3 µM. AID 465, 2006. HEK-293 NF-kB luciferase reporter;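 active means inhibition above the mean of all tested compounds plus 3 SD, cut at about 40% in these data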;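 further: 0% = stimulated DMSO wells and 100% = 10 µM reference inhibitor 5653914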
#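 Material: HEK-293 cells with stable firefly luciferase reporter driven by four HIV NF-kB elements / Also added: PMA plus ionomycin mix as NF-kB-activating stimulus / Compound dosing: 3 µM once, 0.30% DMSO / Times: 1 h pretreatment, 16 h stimulation, 37 °C / Signal: luminescence / Evaluation: per-plate % inhibition versus controls / Benchmarks: DMSO and 10 µM reference inhibitor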
# 5HT1a antag – human 5-HT1a receptor antagonists, primary screen, cell-based, CHO, Ga15 NFAT-bla reporter. 5-hydroxytryptamine receptor 1A (Homo sapiens), P08908. CHO 5-HT1a Ga15 NFAT-bla reporter, antagonist mode. inhibition, % at 10 µM. actives 0.68% (n = 62,000). AID 612, 2007;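 active means inhibition above the mean of all tested compounds plus 3 SD, cut at about 43% in these data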;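 further: receptor stimulated by 5-CT agonist at 100 nM near EC80; beta-lactamase reporter measured by ratiometric fluorescence of a cleavable substrate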
# Target sequence (P08908 whole entry, looked up): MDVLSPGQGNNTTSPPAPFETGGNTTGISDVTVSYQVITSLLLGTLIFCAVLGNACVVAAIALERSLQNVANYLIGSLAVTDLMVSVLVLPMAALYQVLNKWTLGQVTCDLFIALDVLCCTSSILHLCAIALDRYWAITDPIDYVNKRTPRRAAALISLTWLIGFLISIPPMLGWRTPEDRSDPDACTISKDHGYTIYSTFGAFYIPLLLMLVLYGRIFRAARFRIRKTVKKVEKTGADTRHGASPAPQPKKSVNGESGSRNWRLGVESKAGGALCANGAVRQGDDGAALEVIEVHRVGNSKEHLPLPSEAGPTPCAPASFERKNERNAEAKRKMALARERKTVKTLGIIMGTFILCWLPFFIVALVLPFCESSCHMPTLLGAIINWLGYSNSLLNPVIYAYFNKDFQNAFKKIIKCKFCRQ
# 5HT1a ag – human 5-HT1a receptor agonists, primary screen, cell-based, CHO, Ga15 NFAT-bla reporter; activation, % at 10 µM; AID 567, 2006; actives 0.56% (n = 65,000); CHO 5-HT1a Ga15 NFAT-bla reporter, FRET ratio; 0% basal, 100% maximal reference agonist;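 active means activation above the screen-wide mean activation plus 3 SD, cut at about 19% in these data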;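 further: 0% = DMSO wells and 100% = 5-CT at EC100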
# 5HT1E antag – 5-HT1E receptor antagonists, primary screen, cell-based, HTS. 5-hydroxytryptamine receptor 1E (Homo sapiens), P28566. inhibition, % at 6 µM. CHO 5-HT1E Ga15 NFAT-bla reporter, FRET, antagonist. actives 0.99% (n = 65,000). AID 571, 2007;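 active means inhibition above a set limit, the mean inhibition across every tested compound plus 3 SD, cut at about 29% in these data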;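 further: signal is the 460 over 535 nm emission ratio of beta-lactamase substrate; 0% = agonist plus DMSO wells and 100% = wells without agonist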
# Jurkat tox 60K – cytotoxicity toward Jurkat T cells, primary screen, cytotoxicity control, cell-based, Jurkat E6.1, 60K MLSMR library. Jurkat E6.1 viability, ATP luminescence, 48 h. inhibition, % at 4 µM. actives 1.2% (n = 56,000). AID 463, 2006;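 active means inhibition above the mean inhibition of all tested compounds plus 3 SD, cut at about 28% in these data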
# 5HT1E ag – 5-HT1E receptor agonists, primary screen, cell-based, HTS; 5-hydroxytryptamine receptor 1E (Homo sapiens), P28566; CHO 5-HT1E Ga15 NFAT-bla reporter, FRET; 0% DMSO wells, 100% control agonist wells; activation, % at 6 µM; actives 0.69% (n = 65,000); AID 574, 2007;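 active means activation above a set limit, the screen-wide mean activation plus 3 SD, cut at about 8.5% in these data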;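 further: 100% = positive control agonist at 1 µM giving full maximal response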
# The depositor's hits bear a star; / = no result given.
SMILES,HEK293 NFkB inh,5HT1a antag,5HT1a ag,5HT1E antag,Jurkat tox 60K,5HT1E ag
COc1cc(C(=O)Oc2c(CN3CCOCC3)cc(Cl)c3cccnc23)cc(OC)c1OC,12,18,0,38*,7,2
CC(C)CNc1nc2c(c(=O)n(C)c(=O)n2C)n1Cc1cccc(Br)c1,/,/,-1,-11,/,0
CCCNc1nc2c(c(=O)n(C)c(=O)n2C)n1CCc1ccccc1,6,-13,-1,-2,24,0
Cc1ccc(S(=O)(=O)Nc2ccc(S(=O)(=O)N3CCCC3)cc2)cc1,4,3,-1,6,8,-1
CC(C)n1c2ccccc2c2nc3ccccc3nc21,21,6,5,32*,2,0
CCCSC1=C(C#N)C(c2ccc(OC)cc2)C2=C(CC(C)(C)CC2=O)N1 (configuration not stated),/,/,-1,50*,/,1
COc1ccc(N2CC(C)Cn3c2nc2c3c(=O)n(CCc3ccccc3)c(=O)n2C)cc1 (configuration not stated),21,-4,2,13,0,12*
Cc1ccc(-c2csc(N)n2)s1,-2,10,1,11,-4,0
Nc1nonc1C(=O)NCCNCc1cc(Br)ccc1OCc1ccccc1F,16,52*,-1,12,17,0
CN(C)c1ccc(-c2nc3ccccc3n2C)cc1,1,17,0,6,16,-1
O=C(CCN1CCN(c2ccccc2)CC1)Nc1ccc2c(c1)OCO2,17,83*,9,-3,3,-1
COCCCNC(=O)CS(=O)Cc1nc(-c2cccc(OC)c2)oc1C (configuration not stated),11,12,-1,-6,-2,8.9*
COC(=O)CC(=O)Cc1nc(N)nc(Nc2ccc(C)c(C)c2)n1,/,/,-3,4,/,52*
O=C(Nc1ccccc1)N1CCN(c2nc3ccccc3s2)CC1,10,-19,2,-14,12,12*
CCOc1ccc(C)cc1S(=O)(=O)NC1CCCCC1,10,17,-2,7,3,0
O=C(Nc1ccccc1C(F)(F)F)c1cc(-c2ccccc2O)on1,-18,-4,-1,-6,89*,0
O=C(COc1ccc(S(=O)(=O)N2CCc3ccccc32)cc1Cl)NCc1ccccn1,7,3,1,8,3,0
CCOC(=O)NC1(NC2CCCCC2)Oc2ccccc2O1,4,0,1,-9,4,0
CCc1nnc(NC(=O)CSc2nc3cccnc3n2C2CCCCC2)s1,-25,4,4,0,29*,1
COc1ccc(C(c2nnnn2C2CCCC2)N2CCC(C)CC2)cc1 (configuration not stated),18,19,0,4,5,0
CC1(C)Cc2cccc(OCC(O)CNCc3ccccn3)c2O1 (configuration not stated),16,21,-1,10,5,0
CCn1c(SCC(=O)Nc2cc(C)ccc2C)nc2c(c1=O)SC(C)C2 (configuration not stated),9,13,70*,0,-2,1
COc1cccc2cc(C(=O)N(C)C3CCN(C)CC3)c(=O)oc12,1,-7,1,-9,-6,0
O=C(c1cc(-c2ccccc2)nc2ccccc12)N1CCN(c2ccccn2)CC1,15,-8,1,10,-4,0
CCCCn1c(SCC(=O)N2CCN(c3ccccc3)CC2)nc2ccsc2c1=O,22,14,3,8,/,0
SMILES,HEK293 NFkB inh,5HT1a antag,5HT1a ag,5HT1E antag,Jurkat tox 60K,5HT1E ag
CC1=C(C(=O)OCc2ccc3c(c2)OCO3)C(c2ccc(Cl)cc2)NC(=O)N1 (configuration not stated),67*,50*,0,43*,78*,0
O=C(Oc1ccc(-c2nnco2)cc1)N(c1ccccc1)c1ccccc1,8,3,-2,1,0,0
N#Cc1cccc2cnccc12,12,0,-1,-8,-2,0
COc1cc(C)c(C(C)C)cc1S(=O)(=O)N1CCN(C)CC1,14,8,1,-3,-3,0
CC(=O)C(Sc1nc(-c2ccc(F)cc2)nc2c1c(=O)n(C)c(=O)n2C)C(C)=O,10,6,2,97*,4,-1
CNC(=O)c1cc2c(=O)n3cccc(C)c3nc2n(C(C)C)c1=N,-1,-16,8,3,8,2
Cc1cccc(N(CC(=O)N2CCCC2)S(=O)(=O)c2ccccc2)c1,13,8,-1,15,8,-1
CC1CCc2nn(CC(=O)NC3CCCC3)cc2C1 (configuration not stated),4,-13,40*,-8,-5,0
CCN(CC)CCOC(=O)c1cccc(Cl)c1,0,17,-4,6,-2,2
c1ccc(N2CCN(c3ccccc3)C2c2cccs2)cc1,8,10,-1,1,-6,1
CCC(C(=O)Nc1cnccn1)c1ccccc1 (configuration not stated),4,-3,-3,-4,-1,18*
CCOC(=O)N1CCC(N2Cc3cccc(C(=O)N4CC(C)CC(C)C4)c3C2=O)CC1 (configuration not stated),2,3,0,-3,0,0
O=c1cc(Nc2ccc3c(c2)OCCO3)[nH]c(=O)n1C1CCCCC1,23,18,-3,7,59*,0
COc1cc(CNc2ccc(N3CCOCC3)c(C(=O)O)c2)ccc1OCC(N)=O,9,-1,-2,-1,12,34*
COc1cc(OC)cc(C(=O)OCc2cc3ccccc3[nH]c2=O)c1,7,7,-4,13,5,-2
COc1cc(CN2CCC(C(=O)N3CCC(C)CC3)CC2)cc(Br)c1O,25,5,-3,13,10,0
COc1ccc(OC)c(-n2c(SCC(=O)NCc3ccco3)nnc2-c2c[nH]c3ccccc23)c1,6,-1,2,6,2,0
COc1ccc(N(CC(=O)Nc2cc(Cl)ccc2OC)S(=O)(=O)c2c(C)noc2C)cc1,11,23,-2,35*,88*,0

# Source: PubChem (The Scripps Research Institute Molecular Screening Center)
